The results in this text go back to ChEMBL document CHEMBL4118191, “Novel oxazolxanthone derivatives as a new type of α-glucosidase inhibitor: synthesis, activities, inhibitory modes and synergetic effect” (Bioorg Med Chem, 2018).

Active and inactive are the calls of the source. The rule behind the calls is not given here.

A short description of series [1]: Inhibition of Saccharomyces cerevisiae alpha-glucosidase using PNP glycoside as substrate preincubated for 30 mins followed by substrate addition measured after 60 secs by spectrophotometric method. The essentials: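 Yeast α-glucosidase was pre-incubated with inhibitor for 30 min at 37 °C before substrate addition. The reaction ran 60 s at 37 °C and was read by absorbance at 400 nm. Five inhibitor concentrations were bracketed around a first-round IC50 estimate, each in triplicate, and mean values were taken.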

Series [2] relates to Saccharomyces cerevisiae. Nature of the series: Competitive inhibition of Saccharomyces cerevisiae alpha-glucosidase at 50 to 60 uM using varying levels of PNP glycoside as substrate preincubated for 30 mins followed by substrate addition measured after 60 secs by Lineweaver-Burk plot analysis. The method, boiled down:
(§1)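 Mode of inhibition came from Lineweaver–Burk double-reciprocal plots. At each fixed inhibitor concentration, yeast α-glucosidase activity was measured over varying PNP glycoside concentrations. Enzyme–inhibitor mixtures were in 50 mM phosphate buffer, pH 6.8, with 5% v/v DMSO, and were pre-incubated 30 min at 37 °C before substrate addition. The reaction ran 60 s at 37 °C and was read at 400 nm.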

Series [3] can be described thus: Non-competitive inhibition of Saccharomyces cerevisiae alpha-glucosidase using varying levels of PNP glycoside as substrate preincubated for 30 mins followed by substrate addition measured after 60 secs by Lineweaver-Burk plot analysis. The essentials:
as §1

Series [4] deals with Saccharomyces cerevisiae. Nature of the series: Inhibition of Saccharomyces cerevisiae alpha-glucosidase at 2 uM using PNP glycoside as substrate preincubated for 30 mins followed by substrate addition measured after 60 secs by spectrophotometric method relative to control. The method, boiled down: (§2)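 Single-point inhibition of yeast α-glucosidase, tested individually and as a 1:1 molar mixture at a fixed total concentration of 2. Inhibitor and enzyme were pre-incubated 30 min at 37 °C, then substrate was added. The reaction ran 60 s at 37 °C with absorbance read at 400 nm. Percent inhibition is relative to control.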

Series [5] deals with Saccharomyces cerevisiae. Nature of the series: Synergistic inhibition of Saccharomyces cerevisiae alpha-glucosidase at 1:1 molar ratio of compound to 5-methoxy-2-(4-methoxyphenyl)-6H-xantheno [4, 3-d] oxazol-6-one using PNP glycoside as substrate preincubated for 30 mins followed by substrate addition measured after 60 secs by spectrophotometric method relative to control. The method, boiled down:
as §2

Series [6] has as its system Saccharomyces cerevisiae. Nature of the series: Synergistic inhibition of Saccharomyces cerevisiae alpha-glucosidase at 1:1 molar ratio of compound to 5-methoxy-2-(4-methoxyphenyl)-6H-xantheno [4, 3-d] oxazol-6-one using PNP glycoside as substrate preincubated for 30 mins followed by substrate addition measured after 60 secs by spectrophotometric method relative to compound alone. The method, boiled down:
as §2

Series [7] can be described thus: Synergistic inhibition of Saccharomyces cerevisiae alpha-glucosidase at 4:6 molar ratio of compound to 5-methoxy-2-(4-methoxyphenyl)-6H-xantheno [4, 3-d] oxazol-6-one using PNP glycoside as substrate preincubated for 30 mins followed by substrate addition measured after 60 secs by spectrophotometric method. The method, boiled down:
(§3)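 Yeast α-glucosidase IC50 was determined for the two-inhibitor mixture at a 4:6 molar ratio and for each inhibitor alone. Pre-incubation was 30 min at 37 °C, followed by a 60 s reaction at 37 °C read at 400 nm. Five concentrations were run in triplicate and means taken. Ratios compare single-compound IC50 with mixture IC50.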

The test system of series [8] is Saccharomyces cerevisiae. Nature of the series: Ratio of compound alone IC50 to compound IC50 in presence of 5-methoxy-2-(4-methoxyphenyl)-6H-xantheno [4, 3-d] oxazol-6-one for Saccharomyces cerevisiae alpha-glucosidase. The essentials: as §3
A short description of series [9]: Solubility of the compound. Type of series: physicochemical.
Series [10] has as its system Saccharomyces cerevisiae. Nature of the series: Synergistic inhibition of Saccharomyces cerevisiae alpha-glucosidase at 1:1 molar ratio of compound to 5-hydroxy-2-(4-methoxyphenyl)-6H-xantheno [4, 3-d] oxazol-6-one using PNP glycoside as substrate preincubated for 30 mins followed by substrate addition measured after 60 secs by spectrophotometric method relative to control. The method, boiled down: as §2

Series [11] concerns Saccharomyces cerevisiae. As to the kind of experiment: Synergistic inhibition of Saccharomyces cerevisiae alpha-glucosidase at 1:1 molar ratio of compound to 5-hydroxy-2-(4-methoxyphenyl)-6H-xantheno [4, 3-d] oxazol-6-one using PNP glycoside as substrate preincubated for 30 mins followed by substrate addition measured after 60 secs by spectrophotometric method relative to compound alone. The essentials:
as §2

Series [12] relates to Saccharomyces cerevisiae. As to the kind of experiment: Ratio of IC50 for synergistic inhibition of Saccharomyces cerevisiae alpha-glucosidase assessed as 5-hydroxy-2-(4-methoxyphenyl)-6H-xantheno [4, 3-d] oxazol-6-one IC50 to IC50 for Saccharomyces cerevisiae alpha-glucosidase. The essentials:
as §3

`Cc1nc2c(cc(O)c3c(=O)c4ccccc4oc32)o1`: half-maximal inhibition in series [1] (IC50) required 64.4 µM. In the series with Saccharomyces cerevisiae [2], the inhibition result is “Active”. Take `COc1ccc(-c2nc3c(cc(O)c4c(=O)c5ccccc5oc43)o2)cc1`: the figures for the IC50 in series [1] and in series [7] were 7.1 µM and 1.9 µM, respectively. In [3], this compound came in with an inhibitory constant (Ki) of 5.3 µM. The inhibition with Saccharomyces cerevisiae [4] was determined as 21.7%; with Saccharomyces cerevisiae [5], 41.9%. Besides, the fold change (FC) in the series on Saccharomyces cerevisiae [6] was 2. For the same compound, in the series on Saccharomyces cerevisiae [8], the Ratio IC50 is 3.5. For `O=c1c2ccccc2oc2c1c(O)cc1oc(-c3ccc(F)cc3)nc12`, the IC50 in [1] stood at 6.7 µM. `O=c1c2ccccc2oc2c1c(O)cc1oc(-c3ccc(O)cc3)nc12` had an IC50 in [1] of 7.3 µM. In turn, `O=c1c2ccccc2oc2c1c(O)cc1oc(-c3cccc(F)c3)nc12` had an IC50 in [1] of 8.9 µM. The same measure, in the same setting: next, `Nc1c(O)cc(O)c2c(=O)c3ccccc3oc12`: 127 µM; `OC[C@H]1NC[C@H](O)[C@@H](O)[C@@H]1O` [DUVOGLUSTAT]: 60.3 µM.

On to `O=c1c2ccccc2oc2c1c(O)cc1oc(C3CCCCC3)nc12`, for which, in series [1], half-maximal inhibition (IC50) was put at 38.5 µM. Still for that read-out and setting: the figure for `O=c1c2ccccc2oc2cc(O)cc(O)c12` is 186 µM. `O=c1c2ccccc2oc2c1c(O)cc1oc(-c3c(F)cc(F)cc3F)nc12` registered an IC50 in series [1] of 6.3 µM. The affinity in [3], expressed as Ki, was 6.8 µM.

In turn, `COc1cc2oc(-c3ccccc3)nc2c2oc3ccccc3c(=O)c12` came in with an IC50 in [1] of 19.6 µM. In addition, in series [9], the solubility result is “Soluble”. Compound `Nc1ccc(-c2nc3c(cc(O)c4c(=O)c5ccccc5oc43)o2)cc1` came in with an IC50 in [1] of 8.3 µM. Turning to `COc1ccc(-c2nc3c(cc(OC)c4c(=O)c5ccccc5oc43)o2)cc1`, in [1], inhibition was half-maximal at 8.6 µM (IC50). The solubility result in [9] is “Soluble”. The Ki in series [3] worked out at 7.4 µM. Also, the inhibition with Saccharomyces cerevisiae [4] was 20.3%; in the series on Saccharomyces cerevisiae [10], 41.9%. For the same compound, the fold change (FC) in the series with Saccharomyces cerevisiae [11] turned out to be 2. The Ratio IC50 in the series on Saccharomyces cerevisiae [12] came out at 4. Regarding `O=c1c2ccccc2oc2c1c(O)cc1oc(-c3ccc([N+](=O)[O-])cc3)nc12`, in series [1], half-maximal inhibition (IC50) required 24.5 µM. Still for that read-out and setting: next, `O=c1c2ccccc2oc2c1c(O)cc1oc(-c3ccc(Br)cc3)nc12`: 11 µM; `O=c1c2ccccc2oc2c([N+](=O)[O-])c(O)cc(O)c12`: 286 µM. On the same count and under the same terms, next, `O=c1c2ccccc2oc2c1c(O)cc1oc(-c3ccc(C(F)(F)F)cc3)nc12`: 26.9 µM. In turn, `COc1cc2oc(-c3ccc(Cl)cc3)nc2c2oc3ccccc3c(=O)c12` displayed an IC50 in series [1] of 9.9 µM. Moreover, in series [9], the solubility result is given as “Soluble”. Turning to `O=c1c2ccccc2oc2c1c(O)cc1oc(-c3ccccc3F)nc12`, in series [1], half-maximal inhibition (IC50) was put at 8.4 µM.

In turn, `O=c1c2ccccc2oc2c1c(O)cc1oc(-c3ccccc3)nc12` displayed an IC50 in [1] of 18.3 µM. Regarding `O=c1c2ccccc2oc2c1c(O)cc1oc(-c3ccc(Cl)cc3)nc12`, the IC50 in series [1] turned out to be 8.8 µM. As for `Cc1ccc(-c2nc3c(cc(O)c4c(=O)c5ccccc5oc43)o2)cc1`, the IC50 in series [1] was found to be 19.1 µM.
